pIC50: −log10 of the molar value. Activity calls are given as the source filed them. The rule behind the calls is not given here. Where a SMILES comes first, the peptide text is derived from it. [ ]: non-standard residue; d: D form. The star is where a group is joined. ProΨ(CH2NH)PheNH2 = NC(=O)[C@H](Cc1ccccc1)NC[C@@H]1CCCN1*; dProψ(CH2NH)PheNH2 = NC(=O)[C@H](Cc1ccccc1)NC[C@H]1CCCN1*; Propanoyl(3-(4-MeO-Ph)) = COc1ccc(CCC(=O)*)cc1; Desaminotyrosyl = O=C(CCc1ccc(O)cc1)*; Hydrocinnamoyl = O=C(CCc1ccccc1)*; X8 = COc1cc(CCC(=O)*)cc(OC)c1OC; X5 = C[C@@H](C(=O)*)c1ccccc1; X6 = C[C@H](C(=O)*)c1ccccc1; X7 = CC(C)(CC(=O)*)c1ccccc1; X1 = CC(C)(C(=O)*)c1ccccc1; Sar = CNCC(=O)O
Experiments:
[1] = molecular target: T1, Gastrin-releasing peptide receptor (Mus musculus, UniProt P21729); assay: The ability of the peptide to inhibit the binding of 50 pM [125I]gastrin releasing peptide to intact S-3T3 cells; format: cell-based
How it was run: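 Serially diluted peptides overlaid in triplicate on quiescent Swiss 3T3 monolayers (about 10^5 cells) with 50 pM [125I]GRP in maintenance medium, 30 min at 37 °C. Monolayers washed three times with chilled medium, solubilized, radioactivity counted. IC50 values reported.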

[2] = molecular target: T1, Gastrin-releasing peptide receptor; assay: Ability of peptide to inhibit binding of 10 pM [125I]gastrin releasing peptide to S-3T3 cell membrane.; format: cell-based
How it was run: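 Swiss 3T3 membranes (10 µg protein) incubated in triplicate with 10 pM [125I]GRP(1-27) in HEPES-KOH pH 6.8 (20 mM) with EGTA, MgCl2, BSA and protease inhibitors, 60 min at 37 °C with shaking. Terminated by filtration through PEI-pretreated GF/B filters, gamma counted. Nonspecific binding taken with 10 nM unlabeled GRP(1-27). IC50 for half-maximal inhibition of specific binding by Hill plot analysis.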

[3] = molecular target: Gastrin-releasing peptide receptor (Mus musculus) (UniProt P21729); assay: Inhibition of 6 nM bombesin induced [3H]thymidine incorporation measured in swiss 3T3 cells using a mitogenicity assay; format: functional, cell-based
How it was run: (§1)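 Density-arrested quiescent Swiss 3T3 monolayers treated in triplicate with test peptide (generally log dilutions) plus 6 nM bombesin for 18 h, then pulsed 2 h with 0.5 µCi [3H]thymidine per well. Cells washed with cold PBS, fixed in methanol/acetic acid, solubilized, scintillation counted. IC50 ± SEM over replicate trials; na means no activity at 10^-4 M.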

[4] = The ability of the peptide to inhibit the binding of 10 pM [125I]gastrin releasing peptide to S-3T3 cell membrane was measured; details: Mus musculus
NIH3T3 [5] = assay: The ability of the peptide to inhibit the binding of 50 pM [125I]gastrin releasing peptide to intact S-3T3 cells was measured; format: cell-based; details: Mus musculus
How it was run: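 Quiescent, density-arrested Swiss 3T3 monolayers (about 10^5 cells) in maintenance medium. Serially diluted peptides were added in triplicate with [125I]GRP and incubated 37 °C, 30 min. Monolayers were washed three times with chilled medium, solubilized with detergent and counted. IC50 reported ± SEM.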

NIH3T3 [6] = assay: Ability of the peptide to inhibit 6 nM bombesin induced [3H]thymidine incorporation was measured in swiss 3T3 cells using mitogenicity assay; na=Not active; format: functional, cell-based; details: Mus musculus; how it was run: as §1

Sequence of Gastrin-releasing peptide receptor (Mus musculus) (P21729 whole entry): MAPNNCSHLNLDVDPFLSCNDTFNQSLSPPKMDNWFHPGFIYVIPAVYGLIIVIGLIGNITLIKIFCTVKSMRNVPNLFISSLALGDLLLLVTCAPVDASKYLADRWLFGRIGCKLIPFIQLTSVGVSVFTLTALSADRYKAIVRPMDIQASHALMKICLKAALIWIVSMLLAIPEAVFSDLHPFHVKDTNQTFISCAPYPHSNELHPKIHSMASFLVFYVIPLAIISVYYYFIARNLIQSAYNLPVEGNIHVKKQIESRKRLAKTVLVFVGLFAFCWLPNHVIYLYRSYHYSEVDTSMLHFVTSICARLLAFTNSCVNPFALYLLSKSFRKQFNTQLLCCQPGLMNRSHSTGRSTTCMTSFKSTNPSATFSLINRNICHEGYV
T1 sequence (P21729 whole entry): as above

pIC50 [1] | pIC50 [2] | Activity [3] | Compound | pIC50 [4] | pIC50 (NIH3T3 [5]) | Activity (NIH3T3 [6])
10.52 | 10.31 | 0.2 nM | CC(C)[C@H](NC(=O)[C@H](C)NC(=O)[C@H](Cc1c[nH]c2ccccc12)NC(=O)[C@H](Cc1c[nH]cn1)NC(=O)C1C[C@@H]1c1ccccc1)C(=O)N[C@H](C)C(=O)N[C@@H](Cc1c[nH]cn1)C(=O)N1CCC[C@@H]1CN[C@@H](Cc1ccccc1)C(N)=O (stereo partly drawn) |  |  | 
10.00 | 7.68 |  | CC(C)[C@H](NC(=O)[C@H](C)NC(=O)[C@H](Cc1c[nH]c2ccccc12)NC(=O)[C@H](Cc1cnc[nH]1)NC(=O)CCc1ccccc1)C(=O)N(C)CC(=O)N[C@@H](Cc1cnc[nH]1)C(=O)N1CCC[C@H]1CN[C@@H](Cc1ccccc1)C(N)=O (Hydrocinnamoyl-HWAV[Sar]H-{ProΨ(CH2NH)PheNH2}) |  |  | 
 |  | 0.3 nM | COc1ccc(CCC(=O)N[C@@H](Cc2c[nH]cn2)C(=O)N[C@@H](Cc2c[nH]c3ccccc23)C(=O)N[C@@H](C)C(=O)N[C@H](C(=O)N[C@H](C)C(=O)N[C@@H](Cc2c[nH]cn2)C(=O)N2CCC[C@@H]2CN[C@@H](Cc2ccccc2)C(N)=O)C(C)C)cc1 ({Propanoyl(3-(4-MeO-Ph))}-HWAV[dA]H-{dProψ(CH2NH)PheNH2}) | 9.33 | 8.00 | 
10.00 | 8.70 | 13 nM | CC(C)[C@H](NC(=O)[C@H](C)NC(=O)[C@H](Cc1c[nH]c2ccccc12)NC(=O)[C@H](Cc1c[nH]cn1)NC(=O)Cc1ccccc1N)C(=O)N[C@H](C)C(=O)N[C@@H](Cc1c[nH]cn1)C(=O)N1CCC[C@@H]1CN[C@@H](Cc1ccccc1)C(N)=O |  |  | 
7.22 | 6.85 |  | CC(NC(=O)[C@H](Cc1c[nH]c2ccccc12)NC(=O)[C@H](Cc1c[nH]cn1)NC(=O)CCc1ccccc1)C(=O)N[C@H](C(=O)NC(C)C(=O)N[C@@H](Cc1c[nH]cn1)C(=O)N1CCC[C@@H]1C(O)CC(=O)N[C@@H](Cc1ccccc1)C(N)=O)C(C)C (stereo in doubt) |  |  | inactive
8.00 | 9.68 |  | CC(C)[C@H](NC(=O)[C@H](C)NC(=O)[C@H](Cc1c[nH]c2ccccc12)NC(=O)[C@H](Cc1cnc[nH]1)NC(=O)C[C@H](C)c1ccccc1)C(=O)N[C@H](C)C(=O)N[C@@H](Cc1cnc[nH]1)C(=O)N1CCC[C@@H]1CN[C@@H](Cc1ccccc1)C(N)=O |  |  | 
8.00 | 9.80 |  | CC(C)[C@H](NC(=O)[C@H](C)NC(=O)[C@H](Cc1c[nH]c2ccccc12)NC(=O)[C@H](Cc1cnc[nH]1)NC(=O)CCc1cccc(C(F)(F)F)c1)C(=O)N[C@H](C)C(=O)N[C@@H](Cc1cnc[nH]1)C(=O)N1CCC[C@@H]1CN[C@@H](Cc1ccccc1)C(N)=O |  |  | 
12.00 | 10.30 |  | CC(C)[C@H](NC(=O)[C@H](C)NC(=O)[C@H](Cc1c[nH]c2ccccc12)NC(=O)[C@H](Cc1cnc[nH]1)NC(=O)c1cccc2ccccc12)C(=O)N[C@H](C)C(=O)N[C@@H](Cc1cnc[nH]1)C(=O)N1CCC[C@@H]1CN[C@@H](Cc1ccccc1)C(N)=O |  |  | 
10.30 | 9.64 |  | CC(C)[C@H](NC(=O)[C@H](C)NC(=O)[C@H](Cc1c[nH]c2ccccc12)NC(=O)[C@H](Cc1cnc[nH]1)NC(=O)CCc1ccc(O)cc1)C(=O)N[C@H](C)C(=O)N[C@@H](Cc1cnc[nH]1)C(=O)N1CCC[C@@H]1CN[C@@H](Cc1ccccc1)C(N)=O (Desaminotyrosyl-HWAV[dA]H-{dProψ(CH2NH)PheNH2}) |  |  | 
12.00 | 9.66 | 1 nM | CC(NC(=O)[C@H](Cc1c[nH]c2ccccc12)NC(=O)[C@H](Cc1c[nH]cn1)NC(=O)CCc1ccccc1)C(=O)N[C@H](C(=O)NC(C)C(=O)N[C@@H](Cc1c[nH]cn1)C(=O)N1CCC[C@H]1CN[C@@H](Cc1ccccc1)C(N)=O)C(C)C (stereo in doubt) |  |  | 
10.00 | 7.14 | 6 nM | CC(C)CC(NC(=O)[C@H](Cc1c[nH]cn1)NC(=O)C(C)NC(=O)[C@@H](NC(=O)C(C)NC(=O)[C@H](Cc1c[nH]c2ccccc12)NC(=O)[C@H](Cc1c[nH]cn1)NC(=O)CCc1ccccc1)C(C)C)C(O)CC(=O)N[C@@H](Cc1ccccc1)C(N)=O (stereo in doubt) |  |  | 
8.00 | 8.92 | 18 nM | CC(C)[C@H](NC(=O)[C@H](C)NC(=O)[C@H](Cc1c[nH]c2ccccc12)NC(=O)[C@H](Cc1c[nH]cn1)NC(=O)CC(C)(C)c1ccccc1)C(=O)N[C@H](C)C(=O)N[C@@H](Cc1c[nH]cn1)C(=O)N1CCC[C@@H]1CN[C@@H](Cc1ccccc1)C(N)=O (X7-HWAV[dA]H-{dProψ(CH2NH)PheNH2}) |  |  | 
8.00 | 7.25 | 50 nM | CC(NC(=O)[C@H](Cc1c[nH]c2ccccc12)NC(=O)[C@H](Cc1cccs1)NC(=O)CCc1ccccc1)C(=O)N[C@H](C(=O)NC(C)C(=O)N[C@@H](Cc1c[nH]cn1)C(=O)N1CCC[C@H]1CN[C@@H](Cc1ccccc1)C(N)=O)C(C)C (stereo in doubt) |  |  | 
8.30 | 8.70 |  | CC(C)[C@H](NC(=O)[C@H](C)NC(=O)[C@H](Cc1c[nH]c2ccccc12)NC(=O)[C@H](Cc1cnc[nH]1)NC(=O)CCc1ccccc1)C(=O)N[C@H](C)C(=O)N[C@@H](Cc1cnc[nH]1)C(=O)N1CCC[C@@H]1CN[C@H](Cc1ccc2ccccc2c1)C(N)=O |  |  | 
9.00 | 8.89 | 7e-08 | CC(C)[C@H](NC(=O)[C@H](C)NC(=O)[C@H](Cc1c[nH]c2ccccc12)NC(=O)[C@H](Cc1c[nH]cn1)NC(=O)[C@@H](C)c1ccccc1)C(=O)N[C@H](C)C(=O)N[C@@H](Cc1c[nH]cn1)C(=O)N1CCC[C@@H]1CN[C@@H](Cc1ccccc1)C(N)=O (X6-HWAV[dA]H-{dProψ(CH2NH)PheNH2}) |  |  | 
11.52 | 9.74 | 0.34 nM | CC(C)[C@H](NC(=O)[C@H](C)NC(=O)[C@H](Cc1c[nH]c2ccccc12)NC(=O)[C@H](Cc1c[nH]cn1)NC(=O)C(C)(C)c1ccccc1)C(=O)N[C@H](C)C(=O)N[C@@H](Cc1c[nH]cn1)C(=O)N1CCC[C@@H]1CN[C@@H](Cc1ccccc1)C(N)=O (X1-HWAV[dA]H-{dProψ(CH2NH)PheNH2}) |  |  | 
9.52 | 10.10 |  | CC(C)[C@H](NC(=O)[C@H](C)NC(=O)[C@H](Cc1c[nH]c2ccccc12)NC(=O)[C@H](Cc1cnc[nH]1)NC(=O)C1CCc2ccccc2C1)C(=O)N[C@H](C)C(=O)N[C@@H](Cc1cnc[nH]1)C(=O)N1CCC[C@@H]1CN[C@@H](Cc1ccccc1)C(N)=O (stereo partly drawn) |  |  | 
7.52 | 9.02 | 0.9 nM | CC(C)[C@H](NC(=O)[C@H](C)NC(=O)[C@H](Cc1c[nH]c2ccccc12)NC(=O)[C@H](Cc1c[nH]cn1)NC(=O)[C@H](C)c1ccccc1)C(=O)N[C@H](C)C(=O)N[C@@H](Cc1c[nH]cn1)C(=O)N1CCC[C@@H]1CN[C@@H](Cc1ccccc1)C(N)=O (X5-HWAV[dA]H-{dProψ(CH2NH)PheNH2}) |  |  | 
7.30 | 7.51 | 26 nM | CC(NC(=O)[C@H](Cc1c[nH]c2ccccc12)NC(=O)[C@H](Cc1c[nH]cn1)NC(=O)CCc1ccccc1)C(=O)N[C@H](C(=O)NC(C)C(=O)N[C@@H](Cc1c[nH]cn1)C(=O)N1CCC[C@H]1C(O)CC(=O)N[C@@H](Cc1ccccc1)C(N)=O)C(C)C (stereo in doubt) |  |  | 

Compound | pIC50 [1] | pIC50 [2] | Activity [3] | pIC50 [4] | pIC50 (NIH3T3 [5]) | Activity (NIH3T3 [6])
COc1cc(CCC(=O)N[C@@H](Cc2c[nH]cn2)C(=O)N[C@@H](Cc2c[nH]c3ccccc23)C(=O)N[C@@H](C)C(=O)N[C@H](C(=O)N[C@H](C)C(=O)N[C@@H](Cc2c[nH]cn2)C(=O)N2CCC[C@@H]2CN[C@@H](Cc2ccccc2)C(N)=O)C(C)C)cc(OC)c1OC (X8-HWAV[dA]H-{dProψ(CH2NH)PheNH2}) |  |  | 0.3 nM | 9.34 | 12.00 | 
